These results are taken from ChEMBL document CHEMBL1124846, “Synthesis, antiproliferative, and antiviral activity of certain 4-substituted and 4,5-disubstituted 7-[(1,3-dihydroxy-2-propoxy)methyl]pyrrolo[2,3-d]pyrimidines” (J Med Chem, 1990).

“And” between values parts separate entries of the source, which are not always exact repeats. Identical values can stand only once.

Assay [1] has as its system Human alphaherpesvirus 1. Briefly: Inhibition of herpes simplex virus (HSV-1) in plaque reduction assay. The format is functional, organism-based. In a few lines: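 HSV-1 S-148 strain plaque reduction in BSC-1 monkey kidney monolayers, with about 100 PFU inoculum and compound dissolved in the overlay medium. IC50 came from linear regression of percent inhibition against log concentration, with a positive control in each set.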
A general note: In a plaque reduction assay, fewer plaques than in the control indicate reduced infectivity or spread.

Assay [2] can be described thus: Cytotoxic activity against BSC cells. The format is cell-based. Conditions: Cercopithecidae. An outline of the steps: (§1)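 Cytotoxicity was scored visually in uninfected HFF or BSC-1 monolayers within the plaque-reduction assays. Drug-induced cytopathology was read at 35- and 60-fold magnification on a 0 to 4+ scale on the day plaques were stained and counted.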
Assay [3] concerns Human alphaherpesvirus 1. Briefly: Inhibition of herpes simplex virus (HSV-1) in yield reduction assay. The format is functional, organism-based.
Assay [4] has as its system L1210. Briefly: In vitro inhibition of L1210 cell growth. The format is functional, Mus musculus. Also on record: concentration or dose not given beside the values. In a few lines:
(§2)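 Murine L1210 leukemia cells in static suspension culture in Fischer's medium with compound for 4 days. Growth rate is the ratio of control to treated population doubling time; where the rate changed, the final rate was used. IC50 is the concentration giving 50% of control growth rate; single-concentration value at 100 μM.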

In another assay the test system is Neoplastic cell line. Briefly: Cytotoxic activity against KB cells. The format is cell-based. The conditions noted are these: Homo sapiens. In a few lines:
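KB cells (human oral epidermoid carcinoma) grown in MEM(H) with 5% FBS. Compound effect on incorporation of radiolabelled precursors into DNA, RNA and protein was measured. IC50s came from linear regression of percent inhibition against log concentration, and the three IC50s were averaged.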

Assay [5] in a line: Cytotoxic activity against HFF cells. The format is cell-based. Conditions: Homo sapiens. In a few lines: as §1
A further assay concerns Human betaherpesvirus 5. Briefly: Inhibition of human cytomegalovirus (HCMV) in plaque reduction assay. The format is functional, organism-based. In a few lines:
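HCMV Towne strain (plaque-purified P0) plaque reduction in HFF monolayers in MEM(E) with 10% FBS. Inoculum held about 50 PFU, with compound dissolved in the overlay medium. IC50 came from linear regression of percent inhibition against log concentration, with ganciclovir or acyclovir positive controls in every set; two to five experiments.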

In assay [6] the test system is L1210. Briefly: In vitro inhibition of L1210 cell growth to half of the control rate. The format is functional, cell-based. Conditions: Mus musculus. In a few lines: as §2

For orientation: IC50 means the concentration that gives 50% inhibition. As usually defined, the IC90 is the concentration at which the effect reaches the 90% level. Consider `Nc1ncnc2c1c(Cl)cn2COC(CO)CO`, for which the IC50 was 16 µM in the assay with Human alphaherpesvirus 1 [1]; greater than 100 µM in assay [2]; greater than 100 µM in the assay with Neoplastic cell line; greater than 100 µM in assay [5]; 8 µM with Human betaherpesvirus 5; 9.8 µM in the assay with Human betaherpesvirus 5 (Human betaherpesvirus 5). The molecule further came in with an IC50 in the assay with L1210 [6] of 2.3 µM. For the same molecule, in the assay on Human alphaherpesvirus 1 [3], it took 22 µM to reach the 90% level (IC90). In the assay with L1210 [4], this molecule gave an Activity of 6%.

With `Nc1ncnc2c1ccn2COC(CO)CO`, the IC50 (in the assay with Human alphaherpesvirus 1 [1]; in assay [2]; in assay [5]; in the assay with Human betaherpesvirus 5 (Human betaherpesvirus 5)) was greater than 100 µM throughout. Moreover, the Activity with L1210 [4] was determined as 106%.

For the molecule `OCC(CO)OCn1cc(I)c2c(NO)ncnc21`, the IC50 was 30 µM in the assay with Human alphaherpesvirus 1 [1]; greater than 100 µM in assay [5]; 18 µM and 3.2 µM in the assay with Human betaherpesvirus 5; 39 µM with L1210 [6]. The Activity in the assay with L1210 [4] is on record as 11%.

For `Nc1ncnc2c1c(I)cn2COC(CO)CO`, the IC50 in the assay with Human alphaherpesvirus 1 [1] is 4 µM; in assay [5] it was greater than 100 µM; in the assay on Human betaherpesvirus 5, 3.1 µM and 0.9 µM; in the assay on L1210 [6], 2.8 µM. The molecule further displayed an Activity in the assay on L1210 [4] of 6%.

For the molecule `OCC(CO)OCn1ccc2c(NO)ncnc21`, the Activity with L1210 [4] was 100%. For the same molecule, the IC50 (in assay [5]; in the assay with Human betaherpesvirus 5 (Human betaherpesvirus 5)) was greater than 100 µM in each case.

`CCNc1ncnc2c1c(Cl)cn2COC(CO)CO`: the IC50 with Human alphaherpesvirus 1 [1] was greater than 100 µM; in assay [2], greater than 100 µM; in assay [5] it was greater than 100 µM; with Human betaherpesvirus 5 (Human betaherpesvirus 5) it was 100 µM; in the assay on L1210 [6], greater than 100 µM. For the same molecule, the Activity with L1210 [4] is reported as 78%.

As to `Cc1cn(COC(CO)CO)c2ncnc(N)c12`, the IC50 (in the assay with Human alphaherpesvirus 1 [1]; in assay [5]; in the assay with Human betaherpesvirus 5 (Human betaherpesvirus 5); with L1210 [6]) was greater than 100 µM throughout. The molecule further had an Activity in the assay on L1210 [4] of 73%.

In the assay on L1210 [4], `OC[C@H]1O[C@@H](n2cc(Br)c3c(NO)ncnc32)[C@H](O)[C@@H]1O` registered an Activity of 10%. In addition, the IC50 was greater than 100 µM in the assay on Neoplastic cell line; greater than 100 µM in assay [5]; 3 µM with Human betaherpesvirus 5; 5.6 µM with Human betaherpesvirus 5 (Human betaherpesvirus 5); 25 µM in the assay with L1210 [6].
